Molecules are shown by their SMILES.

Data set [1] concerns SH-SY5Y. As to the kind of experiment: Neuroprotective activity against K+ induced Ca2+ overload in human SH-SY5Y cells assessed as protection at 5 uM after 24 hrs by MTT assay relative to control. Type of data set: functional. The essentials:
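SH-SY5Y cells, 1 × 10⁵/well, 1% FBS medium, up to 13 passages. Compound diluted from 10⁻² M DMSO stock to 5 μM and co-incubated 24 h with 70 mM K⁺ (hypertonic); DMSO-only controls. MTT at 5 mg/mL for 2 h at 37 °C, read at 540 nm. % protection computed against basal as 100% survival and normalized to K⁺ toxicity; at least five cultures in triplicate.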

Data set [2] deals with SH-SY5Y. As to the kind of experiment: Neuroprotective activity against rotenone-oligomycin A-induced oxidative stress in human SH-SY5Y cells assessed as survival at 5 uM co-incubated rot/oligo for 24 hrs by MTT assay (Rvb =65.6 +/- 1.3%). The class given is functional. To be noted: read-out: Survival.
Data set [3] concerns SH-SY5Y. As to the kind of experiment: Neuroprotective activity against rotenone-oligomycin A-induced oxidative stress in human SH-SY5Y cells assessed as protection at 5 uM co-incubated rot/oligo for 24 hrs by MTT assay relative to control. Type of data set: functional. The essentials: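 SH-SY5Y cells in 1% FBS medium co-incubated 24 h with compound and rotenone/oligomycin A (30/10 μM). Melatonin 0.3 μM was the positive control, and compounds were used at 5 μM. Viability by MTT reduction at 540 nm. % protection computed against basal as 100% and normalized to rot/olig toxicity; five to seven cultures in triplicate.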

For data set [4], the system named is SH-SY5Y. As to the kind of experiment: Neuroprotective activity against rotenone-oligomycin A-induced oxidative stress in human SH-SY5Y cells assessed as survival incubated with rot/oligo for 8 hrs followed by treated with compound at 5 uM for 16 hrs by MTT assay (Rvb =70.6 +/- 1.8%). The class given is functional. To be noted: read-out: Survival. The essentials: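 SH-SY5Y cells cultured 24 h, then exposed to rotenone/oligomycin A (30/10 μM) for 8 h at 37 °C. Stressor removed; compound in 1% FBS medium added for 16 h. DMSO-only control. MTT reduction (5 mg/mL, 2 h, 37 °C; OD 540 nm). Survival relative to untreated basal; mean ± SEM of five to seven cultures in triplicate.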

In data set [5] the test system is SH-SY5Y. Kind of data set: Neuroprotective activity against rotenone-oligomycin A-induced oxidative stress in human SH-SY5Y cells assessed as protection incubated with rot/oligo for 8 hrs followed by treated with compound at 5 uM for 16 hrs by MTT assay relative to control. The class given is functional. The essentials: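 SH-SY5Y cells cultured 24 h, then exposed to rotenone/oligomycin A (30/10 μM) for 8 h at 37 °C. Stressor was removed and cells incubated 16 h with compound in 1% FBS medium. Melatonin 0.3 μM was the positive control, and compounds were used at 5 μM. Viability by MTT; % protection against basal as 100%, normalized to rot/olig toxicity; five to seven cultures in triplicate.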

Data set [6] has as its target Voltage-dependent L-type calcium channel subunit alpha-1D (Homo sapiens, UniProt Q01668). As to the kind of experiment: Inhibition of human Cav1.3 channel in human SH-SY5Y cells assessed as 70 mM K+ induced calcium elevation compound treated 15 mins before stimulus by Fluo-4/AM assay. The class given is cell-based. The method in brief:
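SH-SY5Y cells grown 2 days, loaded with 10 μM Fluo-4/AM for 1 h at 37 °C in serum-free medium, washed with Krebs-HEPES and held 15 min at room temperature. Compound applied 15 min before 70 mM KCl.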

Data set [7] concerns SH-SY5Y. Kind of data set: Neuroprotective activity against K+ induced Ca2+ overload in human SH-SY5Y cells assessed as survival at 5 uM after 24 hrs by MTT assay (reference value: 52.1 +/- 3.5%). The class given is functional. To be noted: read-out: Survival.
The target of data set [8] is Voltage-dependent L-type calcium channel subunit alpha-1C (Rattus norvegicus, UniProt P22002). Kind of data set: Inhibition of rat Cav1.2 channel in rat mesenteric artery assessed as relaxation of 70 mM K+ induced contraction. Type of data set: tissue-based. To be noted: for inhibition (INH): rat. The method in brief: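 Third-order mesenteric artery segments (2 mm) from 6-month-old Wistar Kyoto rats on a wire myograph, isometric tension, Krebs−Henseleit at 37 °C, pH 7.4. Segments equilibrated, stretched to optimal diameter, tested with 120 mM KCl, endothelium checked with 10 μM acetylcholine.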

Data set [9] is described as follows: Selectivity ratio of IC50 for human Cav1.3 channel to IC50 for rat Cav1.2 channel.

Chain of Voltage-dependent L-type calcium channel subunit alpha-1D (Q01668 whole entry): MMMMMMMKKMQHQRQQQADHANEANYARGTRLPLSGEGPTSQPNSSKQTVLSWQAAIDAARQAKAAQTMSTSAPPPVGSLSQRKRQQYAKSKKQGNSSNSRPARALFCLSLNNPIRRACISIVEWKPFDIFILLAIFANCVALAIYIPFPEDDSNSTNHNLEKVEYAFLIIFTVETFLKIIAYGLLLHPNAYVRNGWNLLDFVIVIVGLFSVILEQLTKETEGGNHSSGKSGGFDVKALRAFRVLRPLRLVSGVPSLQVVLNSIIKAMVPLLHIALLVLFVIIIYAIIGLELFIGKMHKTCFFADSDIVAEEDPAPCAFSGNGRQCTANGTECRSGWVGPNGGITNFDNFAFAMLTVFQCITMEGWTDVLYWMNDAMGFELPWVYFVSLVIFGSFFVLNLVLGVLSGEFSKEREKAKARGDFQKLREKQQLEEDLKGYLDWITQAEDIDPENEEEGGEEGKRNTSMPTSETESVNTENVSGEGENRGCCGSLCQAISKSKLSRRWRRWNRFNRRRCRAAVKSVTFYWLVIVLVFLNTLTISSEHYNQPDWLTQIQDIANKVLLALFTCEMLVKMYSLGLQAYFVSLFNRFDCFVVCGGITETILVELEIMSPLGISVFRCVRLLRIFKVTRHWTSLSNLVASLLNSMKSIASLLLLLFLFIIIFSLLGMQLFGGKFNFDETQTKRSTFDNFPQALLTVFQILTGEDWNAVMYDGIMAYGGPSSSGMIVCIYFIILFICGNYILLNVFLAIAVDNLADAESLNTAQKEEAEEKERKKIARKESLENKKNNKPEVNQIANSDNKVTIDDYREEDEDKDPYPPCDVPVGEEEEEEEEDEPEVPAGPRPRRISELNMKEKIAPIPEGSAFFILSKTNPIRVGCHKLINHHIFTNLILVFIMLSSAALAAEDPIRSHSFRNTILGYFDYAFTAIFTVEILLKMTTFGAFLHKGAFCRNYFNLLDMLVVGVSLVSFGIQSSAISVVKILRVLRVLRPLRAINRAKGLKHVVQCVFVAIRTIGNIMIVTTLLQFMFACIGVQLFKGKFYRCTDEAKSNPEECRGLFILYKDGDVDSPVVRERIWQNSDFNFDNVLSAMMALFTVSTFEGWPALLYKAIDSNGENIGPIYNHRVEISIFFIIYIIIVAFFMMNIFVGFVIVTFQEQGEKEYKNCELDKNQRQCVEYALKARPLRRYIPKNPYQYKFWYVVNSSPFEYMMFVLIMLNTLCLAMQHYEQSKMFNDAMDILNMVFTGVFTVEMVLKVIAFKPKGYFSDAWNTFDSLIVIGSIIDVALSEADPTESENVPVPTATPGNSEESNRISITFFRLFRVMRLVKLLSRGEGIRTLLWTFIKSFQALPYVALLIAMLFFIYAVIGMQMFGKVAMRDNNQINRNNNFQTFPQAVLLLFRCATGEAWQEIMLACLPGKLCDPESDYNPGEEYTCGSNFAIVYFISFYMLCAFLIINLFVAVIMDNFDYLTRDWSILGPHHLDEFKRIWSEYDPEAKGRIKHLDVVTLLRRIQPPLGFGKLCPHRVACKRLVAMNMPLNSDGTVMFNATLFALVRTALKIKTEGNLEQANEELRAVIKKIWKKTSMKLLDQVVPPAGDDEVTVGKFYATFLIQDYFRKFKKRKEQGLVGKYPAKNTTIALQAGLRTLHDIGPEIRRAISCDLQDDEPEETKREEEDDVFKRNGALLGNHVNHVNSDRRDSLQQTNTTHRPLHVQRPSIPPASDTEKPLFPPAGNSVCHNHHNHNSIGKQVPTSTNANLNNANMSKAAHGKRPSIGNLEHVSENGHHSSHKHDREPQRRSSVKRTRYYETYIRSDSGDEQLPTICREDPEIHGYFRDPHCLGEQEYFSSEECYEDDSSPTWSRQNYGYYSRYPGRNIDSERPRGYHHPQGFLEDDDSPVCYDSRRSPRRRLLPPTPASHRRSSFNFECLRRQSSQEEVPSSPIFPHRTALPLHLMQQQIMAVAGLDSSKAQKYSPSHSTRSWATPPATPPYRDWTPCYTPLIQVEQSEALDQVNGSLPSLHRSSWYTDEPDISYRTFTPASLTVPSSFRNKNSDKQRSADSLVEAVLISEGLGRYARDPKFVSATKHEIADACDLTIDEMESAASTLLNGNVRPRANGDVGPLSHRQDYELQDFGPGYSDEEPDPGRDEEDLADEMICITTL
Chain of Voltage-dependent L-type calcium channel subunit alpha-1C (P22002 whole entry): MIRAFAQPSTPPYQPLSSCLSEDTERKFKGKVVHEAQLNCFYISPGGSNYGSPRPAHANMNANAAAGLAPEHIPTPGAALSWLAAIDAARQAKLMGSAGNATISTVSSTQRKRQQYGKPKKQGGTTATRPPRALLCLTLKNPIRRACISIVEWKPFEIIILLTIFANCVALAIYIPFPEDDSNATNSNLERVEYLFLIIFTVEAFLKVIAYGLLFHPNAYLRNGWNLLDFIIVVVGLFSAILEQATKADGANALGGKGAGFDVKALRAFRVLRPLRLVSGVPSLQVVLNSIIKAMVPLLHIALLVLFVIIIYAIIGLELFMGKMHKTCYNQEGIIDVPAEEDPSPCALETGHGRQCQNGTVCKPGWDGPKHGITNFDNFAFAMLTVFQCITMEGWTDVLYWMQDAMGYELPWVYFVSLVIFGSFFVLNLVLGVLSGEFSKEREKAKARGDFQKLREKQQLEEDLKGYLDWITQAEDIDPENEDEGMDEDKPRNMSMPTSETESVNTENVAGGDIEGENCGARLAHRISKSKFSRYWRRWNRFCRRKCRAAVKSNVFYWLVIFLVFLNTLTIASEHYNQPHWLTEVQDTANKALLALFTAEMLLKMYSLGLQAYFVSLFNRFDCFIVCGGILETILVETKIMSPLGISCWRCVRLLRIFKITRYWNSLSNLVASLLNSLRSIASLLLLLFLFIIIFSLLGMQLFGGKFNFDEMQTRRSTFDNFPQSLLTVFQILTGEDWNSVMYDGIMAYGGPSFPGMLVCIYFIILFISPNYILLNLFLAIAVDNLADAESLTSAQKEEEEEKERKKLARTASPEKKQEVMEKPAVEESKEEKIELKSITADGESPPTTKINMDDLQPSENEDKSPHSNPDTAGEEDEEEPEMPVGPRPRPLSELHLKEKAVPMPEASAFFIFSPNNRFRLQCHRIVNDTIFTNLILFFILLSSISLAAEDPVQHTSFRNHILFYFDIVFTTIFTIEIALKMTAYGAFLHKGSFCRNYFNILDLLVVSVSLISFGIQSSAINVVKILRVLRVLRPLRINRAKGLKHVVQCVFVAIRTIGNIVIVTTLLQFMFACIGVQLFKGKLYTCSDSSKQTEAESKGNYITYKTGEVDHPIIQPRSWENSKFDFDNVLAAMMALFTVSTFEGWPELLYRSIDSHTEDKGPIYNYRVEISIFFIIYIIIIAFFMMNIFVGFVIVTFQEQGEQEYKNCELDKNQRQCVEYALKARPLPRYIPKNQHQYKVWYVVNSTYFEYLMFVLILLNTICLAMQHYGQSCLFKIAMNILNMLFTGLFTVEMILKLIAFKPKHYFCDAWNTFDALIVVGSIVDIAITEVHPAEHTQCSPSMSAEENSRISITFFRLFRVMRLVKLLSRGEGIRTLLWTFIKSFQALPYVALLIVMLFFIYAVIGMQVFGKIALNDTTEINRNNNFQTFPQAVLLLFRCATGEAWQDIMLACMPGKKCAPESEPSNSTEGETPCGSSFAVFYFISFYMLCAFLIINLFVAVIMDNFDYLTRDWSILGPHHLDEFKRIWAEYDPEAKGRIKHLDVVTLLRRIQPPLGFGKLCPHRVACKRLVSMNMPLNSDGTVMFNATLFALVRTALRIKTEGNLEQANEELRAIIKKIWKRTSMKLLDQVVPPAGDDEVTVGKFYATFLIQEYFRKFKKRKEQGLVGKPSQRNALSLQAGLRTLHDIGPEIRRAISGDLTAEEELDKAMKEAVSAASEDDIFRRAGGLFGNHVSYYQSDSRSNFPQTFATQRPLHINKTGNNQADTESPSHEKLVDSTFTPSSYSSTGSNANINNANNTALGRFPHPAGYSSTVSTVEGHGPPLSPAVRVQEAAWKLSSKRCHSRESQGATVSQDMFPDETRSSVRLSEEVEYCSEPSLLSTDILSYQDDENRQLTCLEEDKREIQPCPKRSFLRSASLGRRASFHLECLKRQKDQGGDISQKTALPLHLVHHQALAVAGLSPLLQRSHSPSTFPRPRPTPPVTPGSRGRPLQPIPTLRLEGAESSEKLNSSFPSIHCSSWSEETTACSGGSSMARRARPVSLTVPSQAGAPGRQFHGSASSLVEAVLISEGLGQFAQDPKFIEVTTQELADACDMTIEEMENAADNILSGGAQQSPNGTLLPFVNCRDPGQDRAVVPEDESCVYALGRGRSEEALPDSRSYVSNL

As for `CCOC(=O)C1=C(C)NC(c2ccc(Cl)cc2)=CC1c1cccc(OC)c1` (configuration not stated), the Activity in [1] worked out at 40.1%; in [3], 47.8%; in data set [5] it was 20.5%. The viability at 5 µM in [2] turned out to be 81.9%; in data set [4], 76.6%; in [7], 72.7%. In addition, the IC50 in data set [6] is 15.1 µM. The inhibition in data set [6] is 48%.
Take `CCOC(=O)C1=C(C)NC(c2ccccc2)=CC1c1ccc(OC)cc1` (configuration not stated): the Activity was found to be 34.1% in [1], 46.2% in [3] and 42% in data set [5]. The viability at 5 µM came to 81.3% in [2], 83.5% in data set [4] and 69.4% in data set [7]. Moreover, in [6], the IC50 amounted to 29.8 µM. Further, the “inhibition (INH)” value in [8] is on record as “Dose-dependent effect”.
With `CCOC(=O)C1=C(CC)NC(c2ccccc2)=CC1c1ccccc1` (configuration not stated), the Activity in data set [1] was found to be 31.4%; in [3] it was 32.8%. The figures for the viability at 5 µM in data set [2] and in data set [7] were 77.4% and 67.3%, respectively. Besides, the IC50 in [6] amounted to 12.8 µM.
As for `CCOC(=O)C1=C(C)NC(c2ccc(C)cc2)=CC1c1cccs1` (configuration not stated), the Activity in [1] amounted to 50.7%; in [3], 45.3%; in data set [5], 25.6%. Also, the viability at 5 µM in [2] is 81.9%; in data set [4], 77.5%; in [7], 75.6%. In addition, the half-maximal inhibitory concentration (IC50) in data set [6] was found to be 14.9 µM. Further, in data set [6], the inhibition amounted to 36%.
Consider `CC(=O)C1=C(C)NC(c2ccccc2)=CC1c1ccccc1` (configuration not stated), for which the Activity in data set [1] was determined as 32.5%; in data set [3] it was 61.9%; in [5], 21.7%. Further, the viability at 5 µM in data set [2] was determined as 87.3%; in data set [4], 76.7%; in [7], 67.4%. Further, in data set [6], the IC50 came to 27.1 µM. For the same molecule, the “inhibition (INH)” value in data set [8] is “Dose-dependent effect”.
Turning to `CC1=C(C(=O)SC(C)(C)C)C(c2ccc(C)cc2)C=C(c2ccccc2)N1` (configuration not stated), the Activity in data set [1] is recorded as 30.4%; in [3], 49.4%; in data set [5] it was 43.3%. The viability at 5 µM in data set [2] is 83.3%; in [4], 83.4%; in data set [7], 67.4%. Moreover, the IC50 in data set [6] stood at 56.2 µM.
As to `CC1=C(C(=O)SC(C)(C)C)C(c2ccc(C)cc2)C=C(c2ccc(C)cc2)N1` (configuration not stated), the Activity in data set [1] and in data set [3] was 36.2% throughout. Besides, the viability at 5 µM in [2] is 79.9%; in [7], 69.9%. Besides, in data set [6], the 50% inhibitory concentration (IC50) is greater than 100 µM.
Take `CC1(C)CC(=O)C2=C(C1)NC(c1ccccc1)=CC2c1ccccc1` (configuration not stated): the results for the Activity in [1] and in [3] were 21.4% and 26.9%, respectively. Also, the viability at 5 µM is 74.6% in [2] and 64% in data set [7]. The half-maximal inhibitory concentration (IC50) was 2.8 µM in [6] and 0.34 µM in [8]. Further, the inhibition in data set [6] worked out at 79%. For the same molecule, the “inhibition (INH)” value in data set [8] is reported as “Dose-dependent effect”. For the same molecule, in data set [9], the Ratio IC50 came out at 8.3.
In the case of `C=CCOC(=O)C1=C(C)NC(c2ccc(Cl)cc2)=CC1c1ccccc1` (configuration not stated), the Activity in data set [1] was found to be 29.8%; in data set [3] it was 41.5%; in data set [5], 44.1%. For the same molecule, the viability at 5 µM is 79.7% in [2], 84.3% in data set [4] and 68.7% in [7]. Further, the IC50 in [6] was found to be 18.5 µM. Also, the “inhibition (INH)” value in [8] was “Dose-dependent effect”.
Turning to `O=C1CCCC2=C1C(c1ccccc1)C=C(c1ccccc1)N2` (configuration not stated), the values for the Activity in data set [1] and in data set [3] were 28.2% and 39.8%, respectively. Moreover, the viability at 5 µM in [2] was found to be 80.3%; in data set [7] it was 66.4%. Besides, the IC50 in data set [6] was determined as 24 µM.
For the molecule `CCOC(=O)C1=C(C)NC(c2ccco2)=CC1c1ccc(C)cc1` (configuration not stated), the Activity was 32% in data set [1], 36.6% in data set [3] and 33.2% in data set [5]. Also, the viability at 5 µM in data set [2] is 78%; in [4], 79.9%; in [7], 68.5%. The IC50 in data set [6] was determined as 55.5 µM. In addition, the “inhibition (INH)” value in [8] is “Dose-dependent effect”.
In the case of `CCOC(=O)C1=C(C)NC(c2ccc(Cl)cc2)=CC1c1ccc(Cl)cc1` (configuration not stated), the values for the Activity in data set [1] and in [3] were 24.8% and 11.9%, respectively. The viability at 5 µM in data set [2] was found to be 69.9%; in data set [7], 65.1%. Further, the IC50 in data set [6] stood at 28.4 µM. Moreover, the “inhibition (INH)” value in data set [8] was “Dose-dependent effect”.
Regarding `CCOC(=O)C1=C(C)NC(c2ccc(Cl)cc2)=CC1c1ccccc1` (configuration not stated), the Activity in [1] amounted to 36.6%; in data set [3] it was 46.2%. For the same molecule, the viability at 5 µM is 82.7% in data set [2] and 69.4% in data set [7]. Also, the IC50 in [6] is 9.3 µM.
For `CCOC(=O)C1=C(C)NC(c2ccc(C)cc2)=CC1c1ccccc1[N+](=O)[O-]` (configuration not stated), in that order: 22.1%, 11.7%, 69.9%, 62.9% and 44.1 µM.
As to `CCOC(=O)C1=C(C)NC(c2ccc(Cl)cc2)=CC1c1ccccc1[N+](=O)[O-]` (configuration not stated), the Activity in data set [1] amounted to 13.7%. Also, the viability at 5 µM worked out at 60% in data set [2] and 59.3% in data set [7]. Besides, the IC50 in data set [6] was found to be 57.1 µM.
On to `CCCC1=C(C(=O)OCC)C(c2ccccc2)C=C(c2ccccc2)N1` (configuration not stated), for which the Activity in data set [1] is 23.3%; in data set [3], 42.9%; in data set [5], 34.8%. For the same molecule, the values for the viability at 5 µM in [2], in data set [4] and in data set [7] were 80.5%, 80.6% and 65.4%, respectively. In [6], the IC50 was 9.9 µM.
Take `CC1=C(C(=O)SC(C)(C)C)C(c2ccccc2)C=C(c2ccccc2)N1` (configuration not stated): the Activity in data set [1] was found to be 34.1%; in data set [3], 39.6%. Moreover, the viability at 5 µM in data set [2] was 79.5%; in data set [7], 68%. Further, in data set [6], the IC50 was determined as 95.8 µM. In [8], the “inhibition (INH)” value was “Dose-dependent effect”.
On to `CCOC(=O)C1=C(C)NC(c2ccccc2)=CC1c1ccc([N+](=O)[O-])cc1` (configuration not stated), for which, in [1], the Activity stood at 23.5%. In addition, the viability at 5 µM in data set [2] and in data set [7] was 64.6% in each case. In addition, the IC50 in data set [6] was found to be 12.2 µM.
Turning to `CC1=C(C(=O)SC(C)(C)C)C(c2ccc(Br)cc2)C=C(c2ccc(C)cc2)N1` (configuration not stated), the Activity was 34.5% in data set [1], 57.9% in data set [3] and 12.3% in data set [5]. Besides, the viability at 5 µM in data set [2] amounted to 85.7%; in [4], 74.2%; in [7], 67.2%. In addition, the IC50 in [6] was determined as 59.6 µM. In addition, the “inhibition (INH)” value in data set [8] is reported as “Dose-dependent effect”.
For the molecule `CCOC(=O)C1=C(C)NC(c2ccccc2)=CC1c1ccccc1` (configuration not stated), the Activity came to 34.6% in [1] and 32.5% in data set [3]. Moreover, the viability at 5 µM turned out to be 78.4% in data set [2] and 67.6% in data set [7]. The IC50 in data set [6] was 18.7 µM.
Take `COc1ccc(C2C=C(c3ccccc3)NC(C)=C2C(=O)SC(C)(C)C)cc1` (configuration not stated): the Activity in [1] was 31.3%; in data set [3], 45.7%; in [5], 38.6%. The viability at 5 µM came out at 82.3% in data set [2], 81.8% in data set [4] and 66.7% in [7]. Moreover, the IC50 in [6] amounted to 26.8 µM. In addition, the “inhibition (INH)” value in data set [8] is listed as “Dose-dependent effect”.

Source of the values: ChEMBL document CHEMBL3259712, “New 5-unsubstituted dihydropyridines with improved CaV1.3 selectivity as potential neuroprotective agents against ischemic injury” (J Med Chem, 2014).
